Measurements from ChEMBL document CHEMBL4725388, “Characterization of Aminobenzylphenols as Protein Disulfide Isomerase Inhibitors in Glioblastoma Cell Lines” (J Med Chem, 2020).
Values belong to the molecule of their own block, whether it stands above or below them. Active and inactive are the calls of the source. No cut-off for these calls is given here.

Legend:
[1] = molecular target: T1, Protein disulfide-isomerase (Homo sapiens, UniProt P07237); assay: Inhibition of recombinant human wild-type N-terminal His-tagged PDIA1 expressed in Escherichia coli strain BL21(DE3) at 10 uM using bovine insulin as substrate preincubated for 1 hr followed by substrate addition in absence of glutathione
Target sequence in this assay (P07237 18-508 limits assumed): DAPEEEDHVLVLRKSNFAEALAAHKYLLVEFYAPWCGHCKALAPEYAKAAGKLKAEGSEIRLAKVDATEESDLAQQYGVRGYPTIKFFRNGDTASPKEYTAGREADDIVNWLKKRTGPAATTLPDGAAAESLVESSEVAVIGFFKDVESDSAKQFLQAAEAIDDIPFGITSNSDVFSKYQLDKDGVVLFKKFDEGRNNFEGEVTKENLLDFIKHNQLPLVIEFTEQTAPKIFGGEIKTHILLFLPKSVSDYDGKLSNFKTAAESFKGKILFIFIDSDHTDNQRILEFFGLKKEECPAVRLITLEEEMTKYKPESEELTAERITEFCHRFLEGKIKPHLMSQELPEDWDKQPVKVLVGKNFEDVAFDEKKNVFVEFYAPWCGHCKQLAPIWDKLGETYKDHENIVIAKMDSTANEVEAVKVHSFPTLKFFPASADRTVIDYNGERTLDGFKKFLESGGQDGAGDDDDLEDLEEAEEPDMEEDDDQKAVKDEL

Homo sapiens = species on record: Homo sapiens; assay: Binding affinity to recombinant human wild-type N-terminal His-tagged PDIA1 C53S mutant expressed in Escherichia coli strain BL21(DE3) assessed as adduct formation at 100 uM measured after 30 mins in presence of DTT by Q-TOF MS analysis
[2] = molecular target: T1, Protein disulfide-isomerase; assay: Binding affinity to recombinant human wild-type N-terminal His-tagged PDIA1 expressed in Escherichia coli strain BL21(DE3) assessed as adduct formation at 100 uM measured after 30 mins in presence of DTT by Q-TOF MS analysis
Outline: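 Recombinant PDI at 10 μM incubated 30 min with 100 μM compound and 100 μM DTT before injection; adducts detected by quadrupole time-of-flight mass spectrometry.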
Target sequence in this assay (P07237 18-508 limits assumed): as above

[3] = molecular target: T1, Protein disulfide-isomerase; assay: Inhibition of recombinant human wild-type N-terminal His-tagged PDIA1 expressed in Escherichia coli strain BL21(DE3) using bovine insulin as substrate preincubated for 1 hr followed by substrate addition
Outline: (§1)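 IC50 from dose-response curves; PDI reductase assay for enzyme, MTT in U-87 MG cells for cytotoxicity; mean ± SD of at least three independent experiments.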
Target sequence in this assay (P07237 whole entry): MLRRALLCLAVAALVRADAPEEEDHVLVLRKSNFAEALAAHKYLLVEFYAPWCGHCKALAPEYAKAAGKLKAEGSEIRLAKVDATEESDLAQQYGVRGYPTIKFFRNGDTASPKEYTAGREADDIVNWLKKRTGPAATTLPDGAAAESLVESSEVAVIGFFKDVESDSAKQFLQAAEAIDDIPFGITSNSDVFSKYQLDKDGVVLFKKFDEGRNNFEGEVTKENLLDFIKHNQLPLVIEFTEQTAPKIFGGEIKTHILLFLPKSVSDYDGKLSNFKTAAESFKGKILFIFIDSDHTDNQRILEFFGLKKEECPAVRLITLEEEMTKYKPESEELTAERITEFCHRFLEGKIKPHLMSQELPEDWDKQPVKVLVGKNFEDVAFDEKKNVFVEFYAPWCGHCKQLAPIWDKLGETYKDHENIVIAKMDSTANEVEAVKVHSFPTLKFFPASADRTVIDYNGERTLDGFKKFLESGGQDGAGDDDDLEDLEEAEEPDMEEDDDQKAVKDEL

[4] = molecular target: T1, Protein disulfide-isomerase; assay: Inhibition of recombinant human wild-type N-terminal His-tagged PDIA1 expressed in Escherichia coli strain BL21(DE3) at 10 uM using bovine insulin as substrate preincubated for 1 hr followed by substrate addition in presence of glutathione
Outline: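 Glutathione added to the PDI reaction buffer before 10 μM compound; screening done with 5 mM GSH, reductase assay DTT at 500 μM.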
Target sequence in this assay (P07237 18-508 limits assumed): as the sequence (P07237 18-508 limits assumed) above

U-87 MG [5] = assay: Inhibition of colony formation in BSO-treated human U-87 MG cells at 0.3 to 30 uM measured after 10 to 14 days by crystal violet staining based assay; format: functional, cell-based; conditions: U-87MG ATCC, dose microM 0.3-30, time day 10-14
Outline: (§2)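 U-87 MG cells pretreated with BSO for 24 hours before compound addition; read-out by colony formation assay.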

[6] = molecular target: T1, Protein disulfide-isomerase; assay: Irreversible inhibition of recombinant human wild-type N-terminal His-tagged PDIA1 expressed in Escherichia coli strain BL21(DE3) at 400 uM using bovine insulin as substrate preincubated for 30 mins followed by 100-fold dilution substrate addition further incubated for 1 hr and subsequent substrate addition; conditions: time 1.5 hrs
Target sequence in this assay (P07237 18-508 limits assumed): as above

U-87 MG [7] = assay: Cytotoxicity against human U-87 MG cells assessed as growth inhibition measured after 72 hrs by MTT assay; format: functional, cell-based, U-87MG ATCC; outline: as §1
[8] = molecular target: T1, Protein disulfide-isomerase; assay: Binding affinity to recombinant human wild-type N-terminal His-tagged PDIA1 expressed in Escherichia coli strain BL21(DE3) assessed as increase in protein mass at 100 uM measured after 30 mins in presence of GSTO1 and GRP78 by Q-TOF MS analysis relative to control
Outline: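 100 μM compound incubated 30 min with a mix of 10 μM PDI, 10 μM GSTO1 and 10 μM GRP78 (GRP78 as non-specific binding control); protein masses read by QTOF MS before/after.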
Target sequence in this assay (P07237 18-508 limits assumed): as above

U-87 MG [9] = assay: Cytotoxicity against human U-87 MG cells assessed as growth inhibition at 30 uM measured after 72 hrs by MTT assay relative to control; format: functional, U-87MG ATCC; conditions: read-out: GI
Outline: (§3)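 Single-concentration screen: percent inhibition of cell growth at 30 μM in U-87 MG and MIA PaCa-2 cells by MTT.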

[10] = molecular target: T1, Protein disulfide-isomerase; assay: Binding affinity to recombinant human wild-type N-terminal His-tagged PDIA1 expressed in Escherichia coli strain BL21(DE3) assessed as change in melting temperature at 100 uM by ROX dye based thermal shift assay
Target sequence in this assay (P07237 18-508 limits assumed): as above

[11] = system: Protein disulfide-isomerase (Homo sapiens), P07237 [H256A]; assay: Inhibition of recombinant human wild-type N-terminal His-tagged PDIA1 H256A mutant expressed in Escherichia coli strain BL21(DE3) using bovine insulin as substrate preincubated for 1 hr followed by substrate addition
Sequence of Protein disulfide-isomerase (Homo sapiens), P07237 [H256A] (P07237 whole entry H256A): as the sequence (P07237 whole entry) above, with H256A counted along it

[12] = molecular target: T1, Protein disulfide-isomerase; assay: Inhibition of recombinant human wild-type N-terminal His-tagged PDIA1 expressed in Escherichia coli strain BL21(DE3) at 10 uM using bovine insulin as substrate […]
Outline: (§4)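 Compound incubated with N-acetyl cysteine before addition to the PDI reductase assay with PDIA1, at a final compound concentration of 10 μM.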

MIA PaCa-2 = assay: Cytotoxicity against human MIA PaCa-2 cells assessed as growth inhibition at 30 uM measured after 72 hrs by MTT assay relative to control; format: functional; conditions: read-out: GI; outline: as §3
[13] = molecular target: T1, Protein disulfide-isomerase; assay: Inhibition of recombinant human wild-type N-terminal His-tagged PDIA1 expressed in Escherichia coli strain BL21(DE3) at 10 uM using bovine insulin as substrate preincubated for 1 hr followed by substrate addition in presence of N-acetyl cysteine; outline: as §4
U-87 MG [14] = assay: Inhibition of colony formation in BSO-treated human U-87 MG cells at 0.3 to 10 uM measured after 10 to 14 days by crystal violet staining based assay; format: functional, cell-based; conditions: U-87MG ATCC, dose microM 0.3-10, time day 10-14; outline: as §2
[15] = molecular target: T1, Protein disulfide-isomerase; assay: Displacement of ANS from recombinant human wild-type N-terminal His-tagged PDIA1 expressed in Escherichia coli strain BL21(DE3) at 100 uM measured after 1 hr by fluorescence assay
[16] = molecular target: T1, Protein disulfide-isomerase; assay: Inhibition of recombinant human wild-type N-terminal His-tagged PDIA1 expressed in Escherichia coli strain BL21(DE3) at 40 uM using bovine insulin as substrate preincubated for 1 hr followed by substrate addition relative to control
[17] = molecular target: T1, Protein disulfide-isomerase; assay: Inhibition of recombinant human wild-type N-terminal His-tagged PDIA1 expressed in Escherichia coli strain BL21(DE3) assessed as ratio of Kinact to Ki using bovine insulin as substrate preincubated for 5 to 60 mins followed by substrate addition; conditions: time min 5-60
Outline: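 Activity measured in PDI reductase assay (insulin substrate, absorbance followed over time) at several inhibitor concentrations and preincubation times of 5 to 60 minutes; kinact/KI derived from concentration- and time-dependent inhibition curves.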

[18] = Drug uptake in human A 172 cell nucleus at 10 uM measured after 24 hrs by PDI antibody/DAPI staining based confocal microscopic analysis; format: ADME, subcellular; conditions: a 172, 24 h
[19] = molecular target: T1, Protein disulfide-isomerase; assay: Binding affinity to recombinant human wild-type N-terminal His-tagged PDIA1 expressed in Escherichia coli strain BL21(DE3) at 20 uM measured after 24 hrs in presence of BSA by SDS PAGE analysis
Albumin [20] = molecular target: T2, Albumin (Bos taurus, UniProt P02769); assay: Binding affinity to fetal bovine serum albumin at 20 uM measured after overnight incubation in presence of cell free DMEM medium by gel based assay; format: ADME; conditions: cattle
T2 sequence (P02769 whole entry): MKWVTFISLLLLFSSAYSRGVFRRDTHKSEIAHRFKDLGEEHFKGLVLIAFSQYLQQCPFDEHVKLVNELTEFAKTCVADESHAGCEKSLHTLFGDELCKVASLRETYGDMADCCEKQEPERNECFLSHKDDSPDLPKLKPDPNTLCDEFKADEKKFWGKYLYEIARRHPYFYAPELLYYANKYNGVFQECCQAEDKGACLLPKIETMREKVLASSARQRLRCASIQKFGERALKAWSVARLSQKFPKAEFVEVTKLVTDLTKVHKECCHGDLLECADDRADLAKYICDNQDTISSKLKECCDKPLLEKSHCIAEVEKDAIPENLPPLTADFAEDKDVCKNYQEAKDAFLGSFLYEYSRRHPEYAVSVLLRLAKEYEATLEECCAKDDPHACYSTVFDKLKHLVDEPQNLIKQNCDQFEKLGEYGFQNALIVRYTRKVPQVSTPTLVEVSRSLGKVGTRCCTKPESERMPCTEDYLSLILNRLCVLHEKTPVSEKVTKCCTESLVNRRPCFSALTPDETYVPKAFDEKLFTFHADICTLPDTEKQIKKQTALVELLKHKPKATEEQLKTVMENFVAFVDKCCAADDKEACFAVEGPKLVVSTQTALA

Albumin [21] = molecular target: T2, Albumin; assay: Binding affinity to BSA at 100 uM measured after overnight incubation by coomassie staining GFP channel based Western blot assay; format: ADME, cell-free; conditions: cattle, serum
[22] = Drug uptake in human A 172 cell endoplasmic reticulum at 10 uM measured after 24 hrs by PDI antibody/DAPI staining based confocal microscopic analysis; format: ADME, subcellular; conditions: a 172, 24 h
[23] = molecular target: T1, Protein disulfide-isomerase; assay: Binding affinity to PDIA1 in human U-87 MG cell lysates at 5 uM measured after 24 hrs by PAGE analysis; format: subcellular
[24] = Drug uptake in human A 172 cell cytoplasm at 10 uM measured after 24 hrs by PDI antibody/DAPI staining based confocal microscopic analysis; format: ADME, subcellular; conditions: a 172, 24 h
[25] = molecular target: T1, Protein disulfide-isomerase; assay: Binding affinity to PDIA1 in human U-87 MG cells at 5 uM measured after 24 hrs in presence of DTT by coomassie staining GFP channel based Western blot assay; format: cell-based

inhibition [1]: 100%
Activity (Homo sapiens): Active
Activity [2]: Active
IC50 [3]: 1.2 µM
inhibition [4]: 44%
SMILES: Oc1c(C(c2ccc(F)cc2)N2CCNCC2)ccc2cncnc12 (configuration not stated)
inhibition (U-87 MG [5]): inactive

inhibition [6]: inactive
fold change (FC) [8]: 2
Activity [2]: Active
IC50 [3]: 1.06 µM
SMILES: COc1cccc(C(c2cc3c(cc2O)OCO3)N2CCOCC2)c1OC (configuration not stated)
IC50 (U-87 MG [7]): 32 µM
inhibition of growth at 30 µM (U-87 MG [9]): 66%

inhibition [6]: inactive
ΔTm [10]: -0.05 °C
inhibition [11]: Active
inhibition [12]: Active
IC50 [3]: 0.17 µM
inhibition [13]: inactive
inhibition [4]: inactive
inhibition [15]: inactive
inhibition [16]: 50%
SMILES: Oc1c(C(Nc2ccccn2)c2ccc(Cl)cc2)ccc2cccnc12 (configuration not stated)
IC50 (U-87 MG [7]): 10.6 µM
inhibition of growth at 30 µM (U-87 MG [9]): > 40%
inhibition of growth at 30 µM (MIA PaCa-2): > 40%
inhibition (U-87 MG [14]): Active

ΔTm [10]: 1.55 °C
inhibition [13]: inactive
inhibition [4]: inactive
inhibition [15]: Active
SMILES: N#Cc1cccc(/C=C/C(=O)c2ccc(O)cc2)c1

Ratio [17]: 1.7 10^2/M/s
SMILES: COC(=O)C1(C)c2[nH]c3ccccc3c2CCN1C(=O)CCl (configuration not stated)

Drug uptake [18]: Active
Activity [19]: Active
Activity (Albumin [20]): Active
Activity (Albumin [21]): Not Active
Drug uptake [22]: Active
Activity [23]: Active
Drug uptake [24]: Active
Activity [25]: inactive
IC50 [3]: 1.37 µM
SMILES: CC1=CC(C)=[N+]2C1=C(c1ccc(C(=O)NCCNC(=O)c3ccc(C(c4cc5c(cc4O)OCO5)N4CCCCC4)cc3)cc1)c1c(C)cc(C)n1[B-]2(F)F (configuration not stated)

IC50 [3]: 0.39 µM
SMILES: COc1cccc(C(c2ccc3cccnc3c2O)N2CCOCC2)c1OC (configuration not stated)
IC50 (U-87 MG [7]): 33 µM
inhibition of growth at 30 µM (U-87 MG [9]): 74%
